Rows were chosen to be rich in hits. Some 1.8% of all compounds tested hit in one or more screens of this group.
M4 PAM = human M4 muscarinic receptor positive allosteric modulators, primary screen, CHO-K1 cells, Fluo-8 calcium fluorescence; CHO-K1 hM4/Gqi5, ACh EC20; 0% = ACh EC20, 100% = maximal ACh; activation, % at 3 µM; 360,000 tested, 0.4% active; AID 624126, 2012;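 active = activation above its plate's cutoff, the mean activation of sample wells plus 3 SD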
CHRM5 agonist = human M5 muscarinic receptor agonists, primary screen, CHO-K1 cells, Fluo-8 calcium fluorescence; activation, % at 3 µM; 360,000 tested, 0.19% active; CHO-K1 hM5 cells; 0% DMSO wells, 100% maximal acetylcholine response; Muscarinic acetylcholine receptor M5 (Homo sapiens), P08912;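 active = activation above the run's mean over test compounds plus 3 SD, cut at about 23% in these data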;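 also: signal is peak over basal fluorescence ratio across the kinetic read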
Target sequence (P08912 whole entry, looked up): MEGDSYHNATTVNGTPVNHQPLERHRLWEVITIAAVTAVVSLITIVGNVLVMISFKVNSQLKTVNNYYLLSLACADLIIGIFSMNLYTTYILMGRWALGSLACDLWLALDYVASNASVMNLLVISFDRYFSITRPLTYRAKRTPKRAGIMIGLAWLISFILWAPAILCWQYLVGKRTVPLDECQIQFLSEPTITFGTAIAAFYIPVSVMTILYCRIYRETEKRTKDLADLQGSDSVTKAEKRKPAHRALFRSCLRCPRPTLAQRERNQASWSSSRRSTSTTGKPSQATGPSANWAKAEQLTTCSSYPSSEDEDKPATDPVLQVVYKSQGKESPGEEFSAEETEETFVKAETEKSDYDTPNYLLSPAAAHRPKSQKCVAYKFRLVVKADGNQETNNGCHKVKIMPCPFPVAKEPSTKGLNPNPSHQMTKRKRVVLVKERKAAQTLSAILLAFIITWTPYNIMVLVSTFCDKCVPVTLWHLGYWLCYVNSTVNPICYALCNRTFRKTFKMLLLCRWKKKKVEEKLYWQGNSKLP
M5 antag = human M5 muscarinic receptor antagonists, primary screen, CHO cells, Fluo-8 calcium fluorescence; Muscarinic acetylcholine receptor M5 (Homo sapiens), P08912; CHO-hM5 cells, ACh EC80; inhibition, % at 3 µM; 360,000 tested, 0.59% active; AID 624040, 2012;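 active = inhibition above a per-plate cutoff, the mean of that plate's test compounds plus 3 SD, cut at about 27% in these data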;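 also: 0% = acetylcholine EC80 with DMSO and 100% = DMSO without agonist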
CHRM4 agonist = human M4 muscarinic receptor agonists, primary screen, CHO-K1 cells, Fluo-8 calcium fluorescence; Muscarinic acetylcholine receptor M4 (Homo sapiens), P08173; CHO-K1 hM4/Gqi5; vehicle 0%, full acetylcholine response 100%; activation, % at 3 µM; 360,000 tested, 0.14% active; AID 624127, 2012;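 active = activation above the run mean over all test wells plus 3 SD, cut at about 32% in these data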;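 also: peak over basal fluorescence ratio per well then scaled between controls; 0% = DMSO wells and 100% = acetylcholine at EC100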
M5 PAM = human M5 muscarinic receptor positive allosteric modulators, primary screen, CHO-K1 cells, Fluo-8 calcium fluorescence. CHO-K1 hM5, ACh EC20 PAM; 0% = ACh EC20, 100% = ACh EC100. activation, % at 3 µM. 360,000 tested, 0.3% active. AID 624038, 2012;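 active = activation above the run cutoff, the mean activation of all test compounds plus 3 SD, cut at about 18% in these data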
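System – CHO-K1 hM5 cells · Compound – 3 µM, single dose · Incubation – compound preincubation 140 s before EC20 acetylcholine addition · Technique – Fluo-8 calcium fluorescence · Measure – Max/basal fluorescence ratio as % of EC20–EC100 ACh window · Benchmarks – low control EC20 acetylcholine (0%), high control EC100 acetylcholine (100%) · Replication – singlicate, one well per test compound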
CHRM4 antagonist = human M4 muscarinic receptor antagonists, primary screen, CHO cells, Fluo-8 calcium fluorescence | Muscarinic acetylcholine receptor M4 (Homo sapiens), P08173 | CHO-hM4 cells, ACh EC80 | inhibition, % at 3 µM | 360,000 tested, 0.73% active | AID 624125, 2012;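 active = inhibition above its plate's cutoff, the mean inhibition of sample wells plus 3 SD, cut at about 27% in these data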;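 also: 0% = acetylcholine EC80 with DMSO and 100% = DMSO without agonist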
Numbers without * were called inactive; ! = not active in a repeat.

SMILES | M4 PAM | CHRM5 agonist | M5 antag | CHRM4 agonist | M5 PAM | CHRM4 antagonist
O=C(N/C(=C/c1cccnc1)C(=O)N1CCOCC1)c1ccccc1 | 21* | -3 | 5 | 1 | 2 | -8
Cc1csc(SCC(=O)Nc2sc3c(c2C#N)CCC3)n1 | 4 | 0 | -3 | -1 | 5 | 4
COc1ccc(C)cc1NS(=O)(=O)c1ccc(NS(=O)(=O)c2ccc(NC(C)=O)cc2)cc1 | 22* | -1 | 4 | 0 | -7 | -2
NC(c1csc(Nc2nncc3ccccc23)n1)C1CCCCC1 (centres undefined) | -6 | 5 | 6 | 25 | 0 | 12
CC(=O)c1c(C)nc2ccc(Br)cc2c1-c1ccccc1 | 7 | -2 | -4 | 0 | -1 | -9
COc1ccc(OC)c(NC(=O)C2(C)CCN2Cc2ccccc2Cl)c1 (centres undefined) | -3 | -2 | -3 | -2 | -4 | -22
CC(=O)Nc1oc(-c2cccc3ccccc23)nc1C#N | 7 | 2 | 0 | 5 | 3 | -9
O=C(Nc1ccc(NS(=O)(=O)c2ccccc2)cc1)c1ccc(Cl)cc1 | -3 | -6 | 11 | 5 | -7 | 1
Fc1ccc2[nH]c3c(N4CCc5ccccc5C4)ncnc3c2c1 | -16 | 6 | 27* | 18 | -27 | 23
OCCN1CCN(c2ncnc3c2ncn3[C@H]2CN(Cc3cccnc3)C[C@@H](CO)O2)CC1 | 4 | -1 | 11 | 0 | -6 | -21
CCN1/C(=C/C(C)=C/c2sc3ccccc3[n+]2CC)Sc2ccccc21 | -18 | 3 | 42* | 9 | -18 | 34*
CCOc1ccc(S(=O)(=O)N(C)CC(=O)N2CCN(CC)CC2)cc1 | 5 | -1 | -1 | 1 | 8 | -4
COc1ccc(CCn2cc(C#N)c(=O)[nH]c2=O)cc1OC | -2 | -2 | 18 | 2 | -14 | -5
CCOC(=O)C1(CCOc2ccccc2)CCN(Cc2ccc(O)c(OCC)c2)CC1 | -12 | -5 | 31* | 12 | -18 | -13
COc1ccc(S(=O)(=O)n2nc(OC(=O)c3ccco3)cc2N)cc1 | 18* | -8 | 3 | 1 | 16 | -1
O=C(CN1C(=O)NC(Cc2c[nH]c3ccccc23)C1=O)Nc1ccc(F)cc1F (centres undefined) | 4 | 4 | 1 | 1 | 7 | 0
CNC(=O)CSc1nnc(-c2cccc(S(=O)(=O)N3CCOCC3)c2)n1-c1ccc(F)cc1 | 2 | 0 | 1 | 0 | 1 | -4
COc1ccc(NC(=O)CN2C(=O)NC(C)(c3ccccc3)C2=O)cc1Cl (centres undefined) | 0 | 5 | -8 | 6 | 8 | 6
Cc1noc(C)c1S(=O)(=O)Nc1ccc(C(=O)N2CCN(c3cccc(Cl)c3)CC2)cc1 | -6 | 7 | 27* | 35* | -21 | 6
CCc1c(C)nc2ncnn2c1NCCc1ccc(OC)c(OC)c1 | -2 | 1 | 13 | 3 | -6 | -2
O=C(NCCN1CCC(n2c(=O)[nH]c3ccccc32)CC1)C(c1ccccc1)c1ccccc1 | -12 | -4 | 37* | 5 | -24 | 16
CCn1c(C)nc2cc(S(N)(=O)=O)ccc21 | -1 | 0 | -9 | 1 | -2 | -5
CC1CCCC(C)N1C(=O)c1ccccc1Nc1ccc(SC(F)F)cc1 (centres undefined) | -2 | -6 | -6 | -1 | 22* | -7
FC(F)(F)Sc1ccc(NC(=S)NCc2ccccc2)cc1 | -11 | 2 | 28* | 13 | -22 | 16
CCn1cc(C(=O)NCCCOC)c(=O)c2cc(S(=O)(=O)N(C)C3CCCCC3)ccc21 | -3 | -1 | -1 | 6 | -5 | -3
SMILES | M4 PAM | CHRM5 agonist | M5 antag | CHRM4 agonist | M5 PAM | CHRM4 antagonist
CCN(CC)c1ccc(/C=C/C(=O)c2ccc(Br)cc2)cc1 | -17 | 113* | 67* | 94* | -18 | 67*
O=C(NCCCn1ccnc1)c1cc2ccccc2o1 | 2 | 0 | 6 | 1 | -1 | -9
COc1ccccc1NC(=O)C1CCCN1C(=O)Nc1ccc(F)cc1 (centres undefined) | -7 | -3 | 16 | 2 | -1 | 8
O=C(O)CCC(=O)NNC(=O)COc1cccc(Cl)c1 | 6 | 0 | 13 | 0 | 21* | 5
COCCn1c(-c2ccc(OC)cc2)nc2ccccc21 | 1 | -10 | 1 | 1 | 3 | 3
Cc1c(C(=O)NCCCN2CCCC2=O)oc2ccc(S(=O)(=O)N3CCOCC3)cc12 | -3 | -3 | 8 | 2 | -1 | 7
COC(=O)c1ccc(OCC2c3cc(OC)c(OC)cc3CCN2C(=O)c2ccco2)cc1 (centres undefined) | -14 | 2 | 17 | 21 | -15 | 30*
Cc1ccccc1/C=N/NC(=O)Cn1nnc(N)n1 | 12 | -1 | -8 | 1 | 7 | -7
O=C(O)CCn1ccc2cc(S(=O)(=O)N3CCCCCC3)ccc21 | 4 | -1 | -10 | 0 | 19* | -4
CC1CC1c1ccc(/C=C(\C#N)C(=O)Nc2cc(Cl)ccc2Cl)o1 (centres undefined) | 21* | 1 | -4 | 1 | 9 | -6
CC(=O)NC(c1ccccc1)c1cc([N+](=O)[O-])c2cccnc2c1O (centres undefined) | 6 | 3 | -13 | 1 | 22* | -5
Nc1nc(C(F)(F)F)c(Br)c(=O)n1N | 2 | 0 | 7 | 1 | -5 | 2
COc1ccc(C(=O)OCc2c(-c3ccccc3)ncc3ccccc23)cc1 | 5 | -7 | 18 | 0 | -7 | 4
Cc1cc(C)n2nc(SCc3nnc(SCCCCl)o3)nc2n1 | -14 | -3 | 7 | 2 | -7 | 32*

Screening data deposited in PubChem by The Scripps Research Institute Molecular Screening Center.
